Assay [1] has as its system naive CD8+ T cells derived from HD-PBMCs. It is filed as cell-based, human. The following applies: for immunogenicity (CD8+ T-cell induction), in words: six HD-PBMCs, cocktail of four natural HLA-A24 neoantigens; for CD8+ T-cell induction by AKF9 variants, in words: seven HD-PBMCs, cocktail of AKF9 variants along with the WT, tetramer staining.
Assay [2] relates to neoantigen-reactive CD8+ T-cell clones. Description: IFNγ ELISpot assay of neoantigen-reactive CD8+ T-cell clones. It is filed as cell-based, human. The following applies: T2-A24 pulsed with 20 µM peptide, 24 h 37°C. The essentials:
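Clones came from single tetramer-positive CD8+ cells sorted and expanded with irradiated allogeneic feeders, 5 μg/mL PHA and 100 IU/mL IL-2. T2-A24 cells were pre-incubated with 20 µM mutant or WT peptide for 2 h at 25°C. Spots were detected with 2 µg/mL biotinylated anti-IFNγ, streptavidin-HRP and AEC substrate.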

The next assay concerns HLA-A24 on T2-A24 cells. Description: Peptide-HLA class I stability assay. The following applies: peptide 0.3 to 3 µM. The class given is binding, human. The essentials: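 TAP-deficient T2-A24 cells were pre-cultured overnight at 25°C. Cells were pulsed with mutant or WT peptide (0.3–3 µM) for 1 h at 25°C, then 3 h at 37°C. Surface HLA-A24 was stained with anti-HLA-A24 (C7709A2) and goat anti-mouse IgG-FITC, then read by flow cytometry. ΔMFI = MFI with peptide minus MFI without. Known HLA-A24 binder and non-binder peptides were controls. Comparison at 1 µM, SEM (n = 3), two-tailed t-test.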

Turning to VYVAKLHDI [VYI9], the “immunogenicity (CD8+ T-cell induction), in words” value (“immunogenicity” for short) in assay [1] is on record as “failed to induce T-cell responses”. On to AYLEAIHNF [ANF9], for which the “recognition by ADF9-reactive CD8+ T-cell clones (D1-D5), IFNγ ELISpot” value in assay [2] is “three of the five clones”. Turning to HYAALRELI [HI9], the “immunogenicity” value in assay [1] is recorded as “failed to induce T-cell responses”. Turning to AYLEAIHKF [AKF9], the “effect of the mutation on pHLA I stability versus wild-type peptide” value with HLA-A24 on T2-A24 cells is “unaltered”. In assay [1] (of six HD-PBMCs, response = ≥ 4-fold increase with ≥ 0.1% tetramer+ CD8+ cells), the “number of HDs with CD8+ T-cell response” value is recorded as “three”. In assay [1], the “CD8+ T-cell induction by AKF9 variants, in words” value is on record as “increased the frequency” and the “immunogenicity” value is recorded as “immunogenic”. On to AYLEAIHDF [ADF9], for which, in assay [1], the “CD8+ T-cell induction by AKF9 variants, in words” value is on record as “increased the frequency”. Consider TLPEEFHEF [TEF9], for which the “effect of the mutation on pHLA I stability versus wild-type peptide” value in the assay on HLA-A24 on T2-A24 cells is listed as “increased”. For the same sequence, in assay [1], the “immunogenicity” value is given as “immunogenic”.

On to AYLEAIHYF [AYF9], for which, in assay [1], the “CD8+ T-cell induction by AKF9 variants, in words” value is given as “increased the frequency”. As to AYLEAIHHF [AHF9], the “CD8+ T-cell induction by AKF9 variants, in words” value in assay [1] is reported as “increased the frequency”.

Values taken from publication PMC7833734 (Oncoimmunology, 2021).
